Consider six compounds from ChEMBL document CHEMBL1148389 (J Med Chem, 2004).

The test system of data set [1] is Escherichia coli. The data set is described as follows: Minimum inhibitory concentration against Escherichia coli was determined. In kind it is functional. In short, it runs like this:
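Broth microdilution against E. coli BL21(DE3) pLysS in cation-adjusted Mueller–Hinton broth. Stocks in 1 M KOH, diluted via 50 mM Na2CO3 pH 8.5; final 0.01–64 μg/mL.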

Data set [2] has as its target Enoyl-[acyl-carrier-protein] reductase [NADH] FabI (Escherichia coli) (UniProt P0AEK4). The data set is described as follows: In vitro inhibitory activity against wild-type enoyl-[acyl-carrier-protein] reductase (FabI) of Escherichia coli expressed as K2.
For data set [3] the target is unchanged. The data set is described as follows: In vitro inhibitory activity against wild-type enoyl-[acyl-carrier-protein] reductase (FabI) of Escherichia coli expressed as K1.
Data set [4] is described as follows: Ionisation constant for the compound. Type of data set: physicochemical. In short, it runs like this: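 pKa measured by UV–vis absorbance of the conjugate base in buffers from pH 6.8 to 10.8; DMSO stocks diluted to 0.4–0.5% DMSO. Fraction of A− plotted against pH to obtain pKa.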

Converted amounts (≈) assume the structure as drawn. “And” between values parts separate entries of the source, which are not always exact repeats. Equal entries are not always repeated.

Enoyl-[acyl-carrier-protein] reductase [NADH] FabI (Escherichia coli), sequence (P0AEK4 whole entry, looked up): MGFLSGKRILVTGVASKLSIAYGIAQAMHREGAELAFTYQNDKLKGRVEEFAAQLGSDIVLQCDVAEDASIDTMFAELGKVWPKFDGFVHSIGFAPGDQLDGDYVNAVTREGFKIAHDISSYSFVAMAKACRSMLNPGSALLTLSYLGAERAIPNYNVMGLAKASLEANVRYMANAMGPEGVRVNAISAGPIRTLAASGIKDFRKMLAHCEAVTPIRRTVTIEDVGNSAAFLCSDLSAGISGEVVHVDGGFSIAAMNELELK

One may read the MIC as the lowest concentration found to suppress growth. A high value points to weaker potency. The compound `Oc1ccccc1Cc1ccccc1O` registered an MIC in data set [1] of over 40 mg/L. For the same compound, the K2 in data set [2] is 30 µM. The same compound came in with a K1 in data set [3] of 53 µM.
As usually defined, the pKa is the pH at which an ionisable group is half protonated. `Oc1cc(Cl)ccc1Oc1ccc(Cl)cc1Cl` [TRICLOSAN]: the MIC in data set [1] was found to be 0.3 mg/L (≈ 1.04 µM). Also, the pKa in data set [4] was found to be 8.4; in data set [4] (read-out: pKa), 7.8.
With `Oc1cc(Cl)ccc1Oc1ccccc1`, the minimal inhibitory concentration (MIC) in data set [1] was 0.07 mg/L (≈ 0.317 µM). In addition, the pKa in data set [4] (read-out: pKa) turned out to be 8.13. This compound displayed a K1 in data set [3] of 1.1e-06 µM.
For `Oc1cc(F)ccc1Oc1ccccc1`, in data set [1], the MIC came to 0.6 mg/L (≈ 2.94 µM). Moreover, in data set [4] (read-out: pKa), the pKa was determined as 8.12. In addition, in data set [2], the K2 is 0.042 µM and 0.24 µM.
`Oc1ccccc1Oc1ccccc1`: the MIC in data set [1] is 3.7 mg/L (≈ 19.9 µM). The pKa in data set [4] (read-out: pKa) came to 9.12. Further, the K2 in data set [2] came to 0.4 µM. In addition, the K1 in data set [3] was determined as 0.5 µM.
`Cc1ccc(Oc2ccccc2)c(O)c1` came in with an MIC in data set [1] of 1 mg/L (≈ 4.99 µM). In addition, the pKa in data set [4] (read-out: pKa) amounted to 9.15. Further, the K2 in data set [2] was 0.0072 µM and 0.0097 µM.
